One block for each molecule: values may come before it. Activity calls are given as the source filed them.
Experiments:
[1] = system: Pancreatic islet cell carcinoma; assay: Additive antitumor activity in pancreatic islet cell carcinoma in RIP-Tag2 mouse assessed as reduction in proliferation by measuring reduction in phospho-histone H3 level at 100 mg/kg, po qd administered via gavage for 4 days in presence of OXA-01 by immunohistochemistry analysis; format: functional, organism-based; details: time 4.0 day
How it was run: (§1)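 Perfusion-fixed tumor sections (60–80 µm) stained for phospho-histone H3 (proliferation) or activated caspase-3 (apoptosis) and quantified from confocal images. 3–8 mice/group; ANOVA, Fisher PLSD.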

[2] = biological target: Vascular endothelial growth factor receptor 2 (Homo sapiens, UniProt P35968)
Sequence of Vascular endothelial growth factor receptor 2 (P35968 whole entry): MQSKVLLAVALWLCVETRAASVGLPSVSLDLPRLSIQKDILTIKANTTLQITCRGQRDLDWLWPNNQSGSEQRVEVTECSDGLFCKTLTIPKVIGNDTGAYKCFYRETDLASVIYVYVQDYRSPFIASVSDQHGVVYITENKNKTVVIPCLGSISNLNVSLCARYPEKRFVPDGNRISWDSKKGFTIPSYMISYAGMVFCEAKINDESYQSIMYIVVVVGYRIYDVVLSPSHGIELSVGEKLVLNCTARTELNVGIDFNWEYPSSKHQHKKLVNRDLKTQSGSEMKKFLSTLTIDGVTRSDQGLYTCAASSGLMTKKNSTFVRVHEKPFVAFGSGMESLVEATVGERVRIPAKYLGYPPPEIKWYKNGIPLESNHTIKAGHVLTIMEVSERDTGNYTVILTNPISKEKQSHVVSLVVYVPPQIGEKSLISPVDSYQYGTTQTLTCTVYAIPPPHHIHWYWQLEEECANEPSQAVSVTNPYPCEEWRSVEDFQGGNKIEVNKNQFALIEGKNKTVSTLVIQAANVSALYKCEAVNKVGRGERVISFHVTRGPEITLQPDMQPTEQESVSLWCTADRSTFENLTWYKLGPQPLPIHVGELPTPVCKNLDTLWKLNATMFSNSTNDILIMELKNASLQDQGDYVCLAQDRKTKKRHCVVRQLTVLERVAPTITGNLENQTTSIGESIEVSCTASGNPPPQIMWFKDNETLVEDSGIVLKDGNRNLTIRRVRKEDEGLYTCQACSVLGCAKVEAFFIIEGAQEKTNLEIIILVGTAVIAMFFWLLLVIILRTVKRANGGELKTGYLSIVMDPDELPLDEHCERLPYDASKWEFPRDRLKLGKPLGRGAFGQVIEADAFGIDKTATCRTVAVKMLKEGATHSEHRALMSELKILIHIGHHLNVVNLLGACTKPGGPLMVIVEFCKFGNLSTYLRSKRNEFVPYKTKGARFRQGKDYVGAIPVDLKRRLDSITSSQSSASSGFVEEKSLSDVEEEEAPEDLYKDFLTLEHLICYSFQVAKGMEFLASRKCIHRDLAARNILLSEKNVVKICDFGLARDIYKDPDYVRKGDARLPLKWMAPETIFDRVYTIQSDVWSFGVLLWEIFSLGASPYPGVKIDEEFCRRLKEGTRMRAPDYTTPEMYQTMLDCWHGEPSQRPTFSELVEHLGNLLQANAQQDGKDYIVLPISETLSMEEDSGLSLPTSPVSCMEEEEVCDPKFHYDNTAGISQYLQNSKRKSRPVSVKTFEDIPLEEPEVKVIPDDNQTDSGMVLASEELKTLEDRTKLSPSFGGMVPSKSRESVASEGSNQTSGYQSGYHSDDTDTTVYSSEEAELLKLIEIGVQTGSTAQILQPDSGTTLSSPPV

[3] = system: Pancreatic islet cell carcinoma; assay: Antivascular activity against pancreatic islet cell carcinoma in RIP-Tag2 mouse assessed as reduction in CD31-positive tumor blood vessels at 200 mg/kg, po qd administered via gavage and measured after 7 days by immunohistochemical staining based fluorescence microscopic analysis relative to control; format: functional; set-up: scale not given: the % may be the effect or the level left; details: time 7 day
How it was run: (§2)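 For 7 days, RIP-Tag2 mice, 9–10 weeks old, received 75 mg/kg gavage BID, 200 mg/kg gavage QD, or 20 mg/kg ip QD. Perfusion-fixed tumors cut at 60–80 µm and stained for CD31 and type IV collagen basement membrane. Vessel area density from fluorescence images with threshold 30–50; sprouts and empty basement membrane sleeves examined by confocal microscopy. 3–8 mice/group; ANOVA, Fisher PLSD.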

[4] = system: Pancreatic islet cell carcinoma; assay: Antivascular activity against pancreatic islet cell carcinoma in RIP-Tag2 mouse assessed as appearance of empty basement membrane sleeves at 200 mg/kg, po qd administered via gavage and measured after 7 days by immunohistochemical staining based fluorescence microscopic analysis; format: functional, organism-based; details: time 7.0 day; how it was run: as §2
[5] = system: Pancreatic islet cell carcinoma; assay: Additive antitumor activity in pancreatic islet cell carcinoma in RIP-Tag2 mouse assessed as induction of apoptosis by measuring increase in activated caspase-3 level at 100 mg/kg, po qd administered via gavage for 4 days in presence of OXA-01 by immunohistochemistry analysis relative to control; format: functional; details: time 4 day; how it was run: as §1
[6] = system: Pancreatic islet cell carcinoma; assay: Antitumor activity in pancreatic islet cell carcinoma in RIP-Tag2 mouse assessed as induction of apoptosis by measuring increase in activated caspase-3 level at 100 mg/kg, po qd administered via gavage for 4 days in presence of rapamycin by immunohistochemistry analysis; format: functional, organism-based; details: time 4.0 day; how it was run: as §1
[7] = system: Pancreatic islet cell carcinoma; assay: Antivascular activity in pancreatic islet cell carcinoma in RIP-Tag2 mouse assessed as reduction in intratumoral hemorrhage by measuring reduction in TER-119 immunoreactivity at 200 mg/kg, po qd administered via gavage for 7 days followed by cessation and measured after 4 days by confocal microscopic analysis relative to control; format: functional; set-up: scale not given: the % may be the effect or the level left; details: time 7 day
How it was run: (§3)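 Regrowth design in 10-week-old RIP-Tag2 mice: OSI-930 200 mg/kg gavage QD for 7 days, then 4 days of vehicle, 75 mg/kg gavage BID, or 20 mg/kg ip QD; controls received vehicle for 11 days. Perfusion-fixed sections stained for CD31 for vessel density or for the erythrocyte marker TER-119, quantified by confocal microscopy. 3–8 mice/group; ANOVA, Fisher PLSD.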

[8] = system: Pancreatic islet cell carcinoma; assay: Antivascular activity against pancreatic islet cell carcinoma in RIP-Tag2 mouse assessed as reduction in vascular sprouts at 200 mg/kg, po qd administered via gavage and measured after 7 days by immunohistochemical staining based fluorescence microscopic analysis relative to control; format: functional; set-up: scale not given: the % may be the effect or the level left; details: time 7 day; how it was run: as §2
[9] = system: Pancreatic islet cell carcinoma; assay: Antivascular activity in pancreatic islet cell carcinoma in RIP-Tag2 mouse assessed as reduction in intratumoral hemorrhage by measuring reduction in TER-119 immunoreactivity at 200 mg/kg, po qd administered via gavage and measured after 7 days by confocal microscopic analysis relative to control; format: functional; set-up: scale not given: the % may be the effect or the level left; details: time 7 day; how it was run: as §3
[10] = system: Pancreatic islet cell carcinoma; assay: Antitumor activity against pancreatic islet cell carcinoma in RIP-Tag2 mouse assessed as reduction in VEGF production by measuring reduction in fluorescence in entire tumor at 20 mg/kg, ip qd measured after 7 days by immunohistochemical staining based confocal microscopic analysis relative to control; format: functional; set-up: scale not given: the % may be the effect or the level left; details: time 7 day
How it was run: (§4)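 Treatment began in RIP-Tag2 mice at 9–10 weeks: 75 mg/kg gavage BID for 1, 4 or 7 days, or 20 mg/kg ip QD for 7 days; vehicle Labrifil or water. Tissue fixed by vascular perfusion and 60–80 µm sections stained for VEGF with CD31. VEGF fluorescence intensity measured over whole tumor, tumor cells, or tumor vessels. 3–8 mice/group; ANOVA, Fisher PLSD.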

Mus musculus [11] = assay: In vivo inhibition of 4E-BP1 phosphorylation in RIP-Tag2 mouse with pancreatic islet cell carcinoma 20 mg/kg, ip qd measured after 7 days by immunohistochemistry; format: functional, organism-based; details: time 7.0 day
How it was run: (§5)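 RIP-Tag2 mice, 9–10 weeks old, given 20 mg/kg QD ip for 7 days; perfusion-fixed, 60–80 µm tumor sections immunostained for phospho-4E-BP1, phospho-Akt or phospho-S6K together with CD31; fluorescence/confocal imaging; 3–8 mice per group.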

Mus musculus [12] = assay: In vivo inhibition of S6K phosphorylation in RIP-Tag2 mouse with pancreatic islet cell carcinoma 20 mg/kg, ip qd measured after 7 days by immunohistochemistry analysis; format: functional, organism-based; details: time 7.0 day; how it was run: as §5
[13] = system: Pancreatic islet cell carcinoma; assay: Antivascular activity against pancreatic islet cell carcinoma in RIP-Tag2 mouse assessed as reduction in vascular sprouts at 20 mg/kg, ip qd measured after 7 days by immunohistochemical staining based fluorescence microscopic analysis relative to control; format: functional; set-up: scale not given: the % may be the effect or the level left; details: time 7 day; how it was run: as §2
[14] = biological target: RAC-alpha serine/threonine-protein kinase (Homo sapiens) (UniProt P31749); assay: (§6) Inhibition of AKT phosphorylation at Ser 473 site in serum deprived/insulin stimulated human OVCAR-3 cells harboring PTEN and wild type PI3K at 0.001 to 10 uM preincubated for 2 hrs followed by insulin stimulation and measured immediately by Western blot analysis; format: cell-based; details: dose 0.001-10 µM
Sequence of RAC-alpha serine/threonine-protein kinase (Homo sapiens) (P31749 whole entry): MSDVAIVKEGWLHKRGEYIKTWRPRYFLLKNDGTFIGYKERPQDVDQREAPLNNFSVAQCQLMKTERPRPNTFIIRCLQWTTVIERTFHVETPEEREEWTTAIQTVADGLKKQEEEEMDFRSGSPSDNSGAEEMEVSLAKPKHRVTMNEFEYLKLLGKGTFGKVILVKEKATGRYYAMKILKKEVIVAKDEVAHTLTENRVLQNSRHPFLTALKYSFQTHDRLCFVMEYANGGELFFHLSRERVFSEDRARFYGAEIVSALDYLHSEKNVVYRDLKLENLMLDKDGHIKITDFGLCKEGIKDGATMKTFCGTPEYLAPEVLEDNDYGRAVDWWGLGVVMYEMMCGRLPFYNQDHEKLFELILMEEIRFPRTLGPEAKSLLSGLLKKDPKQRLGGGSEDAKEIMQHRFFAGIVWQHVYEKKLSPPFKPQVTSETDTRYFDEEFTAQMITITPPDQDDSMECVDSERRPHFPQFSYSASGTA

[15] = system: Pancreatic islet cell carcinoma; assay: (§7) Antitumor activity against pancreatic islet cell carcinoma in RIP-Tag2 mouse assessed as reduction in VEGF production by measuring reduction in tumor cell associated fluorescence intensity at 20 mg/kg, ip qd measured after 7 days by immunohistochemical staining based confocal microscopic analysis relative to control; format: functional; set-up: scale not given: the % may be the effect or the level left; details: time 7 day; how it was run: as §4
[16] = system: Pancreatic islet cell carcinoma; assay: as §7, with “tumor vessels” for “tumor cell”; format: functional; set-up: scale not given: the % may be the effect or the level left; details: time 7 day; how it was run: as §4
OVCAR-3 [17] = assay: as §6, with “S6K” for “AKT phosphorylation”, “[…] residues” for “Ser 473 site”, “PI3K assessed as inhibition of s6 substrate phosphorylation at […] residue” for “PI3K”; format: cell-based; details: dose 0.001-10 µM
[18] = system: Pancreatic islet cell carcinoma; assay: Antivascular activity against pancreatic islet cell carcinoma in RIP-Tag2 mouse assessed as appearance of empty basement membrane sleeves at 20 mg/kg, ip qd measured after 7 days by immunohistochemical staining based confocal microscopic analysis; format: functional, organism-based; details: time 7.0 day; how it was run: as §2
[19] = system: Pancreatic islet cell carcinoma; assay: Antitumor activity against pancreatic islet cell carcinoma in RIP-Tag2 mouse assessed as reduction in VEGF-A expression at 20 mg/kg, ip qd measured after 7 days by immunoprecipitation based densitometric analysis; format: functional, organism-based; details: time 7.0 day
How it was run: (§8)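 VEGF in tumor lysates from treated RIP-Tag2 mice (9–10 weeks old at start; 75 mg/kg gavage BID or 20 mg/kg ip QD) measured with mouse angiogenesis antibody arrays, read as pixel density. 3–8 mice/group, SEM; ANOVA with Fisher PLSD.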

[20] = biological target: Eukaryotic translation initiation factor 4E-binding protein 1 (Homo sapiens) (UniProt Q13541); assay: Inhibition of 4E-BP1 phosphorylation at Ser 37/46 residues in serum deprived/insulin stimulated human OVCAR-3 cells harboring PTEN and wild type PI3K at 0.001 to 10 uM preincubated for 2 hrs followed by insulin stimulation and measured immediately by Western blot analysis; format: cell-based; details: dose 0.001-10 µM
Sequence of Eukaryotic translation initiation factor 4E-binding protein 1 (Homo sapiens) (Q13541 whole entry): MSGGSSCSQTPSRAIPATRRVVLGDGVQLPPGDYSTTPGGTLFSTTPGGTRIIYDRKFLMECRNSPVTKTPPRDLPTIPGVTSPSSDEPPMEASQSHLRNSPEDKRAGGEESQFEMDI

[21] = system: Pancreatic islet cell carcinoma; assay: Antivascular activity against pancreatic islet cell carcinoma in RIP-Tag2 mouse assessed as reduction in CD31-positive tumor blood vessels at 20 mg/kg, ip qd measured after 7 days by immunohistochemical staining based fluorescence microscopic analysis; format: functional, organism-based; details: time 7.0 day; how it was run: as §2
[22] = biological target: Proline-rich AKT1 substrate 1 (Homo sapiens) (UniProt Q96B36); assay: Inhibition of PRAS40 phosphorylation at Ser 246 residue in serum deprived/insulin stimulated human OVCAR-3 cells harboring PTEN and wild type PI3K at 0.001 to 10 uM preincubated for 2 hrs followed by insulin stimulation and measured immediately by Western blot analysis; format: cell-based; details: dose 0.001-10 µM
Mus musculus [23] = assay: In vivo inhibition of S6 phosphorylation at 235/236 residues in nu/nu CD-1 mouse xenografted with human GEO cells at 20 mg/kg administered for 12 days and measured 2 to 24 hrs post last dose by Western blot analysis; format: functional, organism-based; details: time 290-312 hrs
How it was run: (§9)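 GEO s.c. xenografts in nu/nu CD-1 mice; 20 mg/kg for 12 days; tumors snap-frozen at 2, 8, 24 h, lysed in Triton X-100/HEPES pH 7.4 buffer with phosphatase inhibitors; phospho and total 4E-BP1 (37/46) or S6 (235/236) by Western blot; n=2.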

[24] = system: Pancreatic islet cell carcinoma; assay: Antitumor activity against pancreatic islet cell carcinoma in RIP-Tag2 mouse assessed as reduction in VEGF-B expression at 20 mg/kg, ip qd measured after 7 days by immunoprecipitation based densitometric analysis; format: functional, organism-based; details: time 7.0 day; how it was run: as §8
Mus musculus [25] = assay: In vivo inhibition of 4E-BP1 phosphorylation at Ser37/46 residues in nu/nu CD-1 mouse xenografted with human GEO cells at 20 mg/kg administered for 12 days and measured 2 to 24 hrs post last dose by Western blot analysis; format: functional, organism-based; details: time 290-312 hrs; how it was run: as §9
Mus musculus [26] = assay: In vivo inhibition of AKT phosphorylation in RIP-Tag2 mouse with pancreatic islet cell carcinoma 20 mg/kg, ip qd measured after 7 days by immunohistochemistry; format: functional, organism-based; details: time 7.0 day; how it was run: as §5
[27] = system: Pancreatic islet cell carcinoma; assay: Antivascular activity in pancreatic islet cell carcinoma in RIP-Tag2 mouse assessed as reduction in intratumoral hemorrhage by measuring reduction in TER-119 immunoreactivity at 20 mg/kg, ip qd pretreated with OSI-930 for 7 days at 200 mg/kg, po followed by compound administration and measured after 4 days by confocal microscopic analysis relative to control; format: functional; set-up: scale not given: the % may be the effect or the level left; details: time 4 day; how it was run: as §3
[28] = system: Pancreatic islet cell carcinoma; assay: Antivascular activity in pancreatic islet cell carcinoma in RIP-Tag2 mouse assessed as suppression of tumor regrowth by measuring reduction in vessel density at 20 mg/kg, ip qd pretreated with OSI-930 for 7 days at 200 mg/kg, po followed by compound administration and measured after 4 days (reference value: 18%); format: functional; set-up: scale not given: the % may be the effect or the level left; details: time 4 day; how it was run: as §3
[29] = system: Pancreatic islet cell carcinoma; assay: Antitumor activity in pancreatic islet cell carcinoma in RIP-Tag2 mouse assessed as induction of apoptosis by measuring increase in activated caspase-3 level at 20 mg/kg, ip qd […] for 4 days in presence of OSI-930 by immunohistochemistry analysis; format: functional, organism-based; details: time 4.0 day; how it was run: as §1
OVCAR-3 [30] = assay: Inhibition of S6K phosphorylation at 235/236 residues in serum deprived/insulin stimulated human OVCAR-3 cells harboring PTEN and wild type PI3K at 0.001 to 10 uM preincubated for 2 hrs followed by insulin stimulation and measured immediately by Western blot analysis; format: cell-based; details: dose 0.001-10 µM

IC50 [2]: 9 nM
Compound: O=C(Nc1ccc(OC(F)(F)F)cc1)c1sccc1NCc1ccnc2ccccc12 [OSI-930]
Activity [1]: Active
Activity [3]: 61%
Activity [4]: Active
Activity [5]: 700%
Activity [6]: inactive
Activity [7]: 28%
Activity [8]: 61%
Activity [9]: 72%

inhibition [14]: inactive
inhibition [20]: inactive
inhibition [22]: inactive
Compound: CO[C@H]1C[C@@H]2CC[C@@H](C)[C@@](O)(O2)C(=O)C(=O)N2CCCC[C@H]2C(=O)O[C@H]([C@H](C)C[C@@H]2CC[C@@H](O)[C@H](OC)C2)CC(=O)[C@H](C)/C=C(\C)[C@@H](O)[C@@H](OC)C(=O)[C@H](C)C[C@H](C)/C=C/C=C/C=C/1C [SIROLIMUS]
Activity [10]: 21%
inhibition (Mus musculus [11]): inactive
inhibition (Mus musculus [12]): Active
Activity [13]: 21%
Activity [15]: 34%
Activity [16]: 20%
inhibition (OVCAR-3 [17]): Active
Activity [18]: inactive
Activity [19]: inactive
Activity [21]: inactive
inhibition (Mus musculus [23]): Active
Activity [24]: inactive
inhibition (Mus musculus [25]): Active
inhibition (Mus musculus [26]): inactive
Activity [27]: 48%
Activity [28]: 15%
Activity [29]: inactive
inhibition (OVCAR-3 [30]): Active

— ChEMBL document CHEMBL5653605, “Reduced VEGF production, angiogenesis, and vascular regrowth contribute to the antitumor properties of dual mTORC1/mTORC2 inhibitors” (Cancer Res, 2011)
